Assay results of several laboratories.
Compare with care: the assays were run in different laboratories.
Observed: metabolic stability
Medium: liver microsomes

| Compound | system | conditions | microsomal CLint [µL/min/mg] |
| --- | --- | --- | --- |
| COCC(=O)N1CCC[C@H](C(=O)NCc2nc(-c3ccc(OC)cc3)cs2)C1 | male Sprague-Dawley rat | 0.5 µM | 39 |
| N#Cc1ccc(C[C@H](Nc2c(Nc3ccc(F)cc3)c(=O)c2=O)C(=O)N2CCc3ccccc32)cc1 | rat | 10 µM, pH 7.4 | 34.6 |
| Cc1[nH]c(C)c(S(=O)(=O)Nc2ccc(C(F)(F)F)c(Cl)c2Cl)c1C(=O)N1CCC(F)(F)C1 | rat |  | 21.8 |
| O=C(Nc1ccc(OC(F)(F)Cl)cc1)c1cnc(N2CC[C@@H](O)C2)c(-c2ccn[nH]2)c1 | rat | 1 µM, pH 7.4 | 12.9 |
| O=C(NCc1nc(-c2ccccc2)cs1)[C@H]1CCCN(C(=O)COCC(F)F)C1 | male Sprague-Dawley rat | 0.5 µM | 85 |
| N#Cc1ccc(C[C@H](Nc2nnc(-c3ccc(F)cc3)s2)C(=O)N2CCc3ccccc32)cc1 | rat | 10 µM, pH 7.4 | 35.9 |
| O=C1c2ccccc2C(=O)N1CCCN1CCN(C(c2ccc(F)cc2)c2ccc(F)cc2)CC1 | rat | 100 ng/mL | 101 |
| CCOc1c([C@H](C)n2nc(C)c3c(N)ncnc32)cc(Cl)c(F)c1[C@@H]1CNC(=O)C1 | rat | 0.5 µM, pH 7.4 | 2.4 |
| Cc1cccc(-c2nnc(N[C@@H](Cc3ccc(C#N)cc3)C(=O)N3CCc4ccccc43)o2)c1 | rat | 10 µM, pH 7.4 | 38.5 |
| COc1ccc(Cn2cc(CO[C@@H]3O[C@H]4[C@H](OC[C@H]4O)[C@H]3O)nn2)cc1 | rat |  | < 14.4 |
| N#Cc1ccc(C[C@H](Nc2nnc(-c3ccc(Br)cc3)o2)C(=O)N2CCc3ccccc32)cc1 | rat | 10 µM, pH 7.4 | 25.7 |
| CN1CCC[C@H](OCC(=O)N2CCC[C@H](C(=O)NCc3nc(-c4ccc(C(F)(F)F)cc4)cs3)C2)C1 | male Sprague-Dawley rat | 0.5 µM | 33 |
| CONC(=O)c1cccc2c1cc(C)n2-c1nc2c(c(NCc3ccccc3)n1)CCCN2 | rat | 1 µM, pH 7.4 | 413 |
| COCC(=O)N1CCC[C@H](C(=O)NCc2nc(-c3ccc(C)nc3)cs2)C1 | male Sprague-Dawley rat | 0.5 µM | 6.3 |
| Cc1[nH]c(C)c(S(=O)(=O)Nc2ccc(C(F)(F)F)c(Cl)c2)c1C(=O)N(C)C | rat |  | 122 |
| N#Cc1ccc(C[C@H](Nc2c(Nc3ccc(Br)cc3)c(=O)c2=O)C(=O)N2CCc3ccccc32)cc1 | rat | 10 µM, pH 7.4 | 18.1 |
| COCC(=O)N1CCC[C@H](C(=O)NCc2nc(-c3ccc(-c4ccccc4)cc3)cs2)C1 | male Sprague-Dawley rat | 0.5 µM | 194 |
